Test results taken from ChEMBL document CHEMBL5247578, “Effective synthesis of benzimidazoles-imidazo[1,2-a]pyrazine conjugates: A comparative study of mono-and bis-benzimidazoles for antitumor activity” (Eur J Med Chem, 2019).
The source made the active and inactive calls. The calls are words filed in the database; no cut-off is given here.

Assays:
MDA-MB-435 = assay: Antiproliferative activity against human MDA-MB-435 cells assessed as cell growth at 0.000001 M incubated for 48 hrs by SRB assay relative to control; assay type: functional; conditions: read-out: Activity
MDA-MB-468 [1] = assay: Antiproliferative activity against human MDA-MB-468 cells assessed as cell growth at 0.000001 M incubated for 48 hrs by SRB assay relative to control; assay type: functional; conditions: read-out: Activity
SR = assay: Antiproliferative activity against human SR cells assessed as cell growth at 0.0001 M incubated for 48 hrs by SRB assay relative to control; assay type: functional; conditions: read-out: Activity
MCF7 = assay: Growth inhibition against human MCF7 cells assessed as total growth inhibitory concentration incubated for 48 hrs by sulforhodamine B assay; assay type: functional
LOX IMVI = assay: Growth inhibition against human LOX IMVI cells incubated for 48 hrs by sulforhodamine B assay; assay type: functional
SK-MEL-2 = assay: Antiproliferative activity against human SK-MEL-2 cells assessed as cell growth at 0.0000001 M incubated for 48 hrs by SRB assay relative to control; assay type: functional; conditions: dose 100 nM, read-out: Activity
CAKI-1 [2] = assay: Antiproliferative activity against human CAKI-1 cells assessed as cell growth at 0.00001 M incubated for 48 hrs by SRB assay relative to control; assay type: functional; conditions: read-out: Activity
Method in brief: (§1)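 NCI-60 five-dose screen over 10^-4–10^-8 M (10-fold dilutions). Cells grown in RPMI 1640 with 5% FBS and 2 mM L-glutamine, seeded at 5,000–40,000 cells/well and preincubated 24 h. Drug from DMSO stock, 48 h at 37 °C, 5% CO2. Adherent cells TCA-fixed and stained with 0.4% SRB; A515 read. Percent growth = (Ti−Tz)/(C−Tz)×100, or (Ti−Tz)/Tz×100 when Ti<Tz.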

HT-29 = assay: Antiproliferative activity against human HT-29 cells assessed as cell growth at 0.0000001 M incubated for 48 hrs by SRB assay relative to control; assay type: functional; conditions: dose 100 nM, read-out: Activity
Method in brief: (§2)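 NCI-60 five-dose screen (10^-4 to 10^-8 M). Cells grown in RPMI 1640 with 5% FBS and 2 mM L-glutamine, plated at 5,000-40,000 cells/well and preincubated 24 h. Drug given from DMSO stock, then 48 h at 37 °C, 5% CO2. For adherent lines, cells fixed with cold TCA, SRB-stained and read at 515 nm. Percent growth taken against time-zero and untreated control.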

UACC-62 = assay: Antiproliferative activity against human UACC-62 cells assessed as cell growth at 0.00001 M incubated for 48 hrs by SRB assay relative to control; assay type: functional; conditions: read-out: Activity
HCT-116 = assay: Antiproliferative activity against human HCT-116 cells assessed as cell growth at 0.0000001 M incubated for 48 hrs by SRB assay relative to control; assay type: functional; conditions: dose 100 nM, read-out: Activity; method in brief: as §2
CAKI-1 [3] = assay: Antiproliferative activity against human CAKI-1 cells assessed as cell growth inhibition by measuring lethal concentration incubated for 48 hrs by sulforhodamine B assay; assay type: functional; conditions: read-out: LC50 (the source's name)
SNB-19 [4] = assay: Antiproliferative activity against human SNB-19 cells assessed as cell growth at 0.00000001 M incubated for 48 hrs by SRB assay relative to control; assay type: functional; conditions: dose 10 nM, read-out: Activity
NCI-H322M = assay: Growth inhibition against human NCI-H322M cells incubated for 48 hrs by sulforhodamine B assay; assay type: functional
RPMI-8226 = assay: Antiproliferative activity against human RPMI-8226 cells assessed as cell growth at 0.00001 M incubated for 48 hrs by SRB assay relative to control; assay type: functional; conditions: read-out: Activity
HL-60 = assay: Antiproliferative activity against human HL-60 cells assessed as cell growth at 0.0001 M incubated for 48 hrs by SRB assay relative to control; assay type: functional; conditions: read-out: Activity; method in brief: as §2
Malme-3M = assay: Antiproliferative activity against human Malme-3M cells assessed as cell growth at 0.0001 M incubated for 48 hrs by SRB assay relative to control; assay type: functional; conditions: read-out: Activity
TK-10 = assay: Growth inhibition against human TK-10 cells assessed as total growth inhibitory concentration incubated for 48 hrs by sulforhodamine B assay; assay type: functional
Calf thymus DNA = assay: Binding affinity to calf thymus DNA assessed as intercalation by measuring decrease in DNA intensity by circular dichroism spectroscopy; assay type: nucleic-acid assay; conditions: Bos taurus
MDA-MB-468 [5] = assay: Antiproliferative activity against human MDA-MB-468 cells assessed as cell growth at 0.00001 M incubated for 48 hrs by SRB assay relative to control; assay type: functional; conditions: read-out: Activity
SK-MEL-28 = assay: Antiproliferative activity against human SK-MEL-28 cells assessed as cell growth at 0.0001 M incubated for 48 hrs by SRB assay relative to control; assay type: functional; conditions: read-out: Activity
786-0 = assay: Antiproliferative activity against human 786-0 cells assessed as cell growth at 0.00001 M incubated for 48 hrs by SRB assay relative to control; assay type: functional; conditions: read-out: Activity; method in brief: as §1
OVCAR-3 = assay: Growth inhibition against human OVCAR-3 cells assessed as total growth inhibitory concentration incubated for 48 hrs by sulforhodamine B assay; assay type: functional
KM12 = assay: Antiproliferative activity against human KM12 cells assessed as cell growth at 0.000001 M incubated for 48 hrs by SRB assay relative to control; assay type: functional; conditions: read-out: Activity
SK-OV-3 = assay: Antiproliferative activity against human SK-OV-3 cells assessed as cell growth at 0.0001 M incubated for 48 hrs by SRB assay relative to control; assay type: functional; conditions: read-out: Activity
OVCAR-5 = assay: Antiproliferative activity against human OVCAR-5 cells assessed as cell growth at 0.000001 M incubated for 48 hrs by SRB assay relative to control; assay type: functional; conditions: read-out: Activity
NCI-H226 = assay: Growth inhibition against human NCI-H226 cells incubated for 48 hrs by sulforhodamine B assay; assay type: functional
A549 = assay: Antiproliferative activity against human A549 cells assessed as cell growth at 0.0000001 M incubated for 48 hrs by SRB assay relative to control; assay type: functional; conditions: dose 100 nM, read-out: Activity; method in brief: as §1
SNB-19 [6] = assay: Antiproliferative activity against human SNB-19 cells assessed as cell growth inhibition by measuring lethal concentration incubated for 48 hrs by sulforhodamine B assay; assay type: functional; conditions: read-out: LC50 (the source's name)
Method in brief: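 NCI-60 five-dose screen (10^-4 to 10^-8 M, 10-fold dilutions; DMSO stocks). Cells in RPMI 1640 with 5% FBS and 2 mM L-glutamine, preincubated 24 h, then exposed 48 h at 37 °C, 5% CO2. Fixed with cold TCA, stained with 0.4% SRB, absorbance read at 515 nm. Time-zero plates used as reference. LC50 taken from [(Ti-Tz)/Tz]×100 […].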

BT-549 = assay: Antiproliferative activity against human BT-549 cells assessed as cell growth at 0.0000001 M incubated for 48 hrs by SRB assay relative to control; assay type: functional; conditions: dose 100 nM, read-out: Activity; method in brief: as §1
RXF 393 = assay: Antiproliferative activity against human RXF 393 cells assessed as cell growth at 0.00001 M incubated for 48 hrs by SRB assay relative to control; assay type: functional; conditions: read-out: Activity
M14 = assay: Antiproliferative activity against human M14 cells assessed as cell growth at 0.00001 M incubated for 48 hrs by SRB assay relative to control; assay type: functional; conditions: read-out: Activity
CCRF-CEM = assay: Antiproliferative activity against human CCRF-CEM cells assessed as cell growth at 0.00000001 M incubated for 48 hrs by SRB assay relative to control; assay type: functional; conditions: dose 10 nM, read-out: Activity; method in brief: as §1

Row | SMILES | growth at 1 µM (MDA-MB-435) [%] | growth at 1 µM (MDA-MB-468 [1]) [%] | growth at 100 µM (SR) [%] | TGI (MCF7) [µM] | GI50 (LOX IMVI) [µM] | growth at 0.1 µM (SK-MEL-2) [%] | growth at 10 µM (CAKI-1 [2]) [%] | growth at 0.1 µM (HT-29) [%] | growth at 10 µM (UACC-62) [%] | growth at 0.1 µM (HCT-116) [%] | CC50 (CAKI-1 [3]) [µM] | growth at 0.01 µM (SNB-19 [4]) [%] | GI50 (NCI-H322M) [µM] | growth at 10 µM (RPMI-8226) [%] | growth at 100 µM (HL-60) [%] | growth at 100 µM (Malme-3M) [%] | TGI (TK-10) [µM] | Activity (Calf thymus DNA) | growth at 10 µM (MDA-MB-468 [5]) [%] | growth at 100 µM (SK-MEL-28) [%] | other results
1 | c1ccc(Cn2cnc3ccc(-c4nc(-c5ccc6c(c5)ncn6C5CCCCC5)cn5ccnc45)cc32)cc1 | 92 | 89 | 6 | > 100 | 1.64 | 90 | 17 | 97 | -37 | 93 | > 100 | 99 | 3.05 | -29 | -18 | 23 | > 100 | Active | -49 | 13 | growth at 10 µM (786-0): 4%; TGI (OVCAR-3): 5.79 µM; growth at 1 µM (KM12): 93%; growth at 100 µM (SK-OV-3): 6%; growth at 1 µM (OVCAR-5): 89%; GI50 (NCI-H226): 2.93 µM; growth at 0.1 µM (A549): 109%; CC50 (SNB-19 [6]): > 100 µM; growth at 0.1 µM (BT-549): 92%; growth at 10 µM (RXF 393): -79%; growth at 10 µM (M14): -25%; growth at 0.01 µM (CCRF-CEM): 100%
2 | COc1ccc(-c2cn3ccnc3c(-c3ccc4ncn(C5CCCCC5)c4c3)n2)cc1 | 7 | 47 | 16 | > 100 | 0.741 | 92 | 25 | 92 | 7 | 91 | > 100 | 107 | > 100 | 10 | -7 | 49 | 68.9 | Active | 21 | 36 | growth at 10 µM (786-0): -32%; TGI (OVCAR-3): > 100 µM; growth at 1 µM (KM12): 57%; growth at 100 µM (SK-OV-3): -2%; growth at 1 µM (OVCAR-5): 75%; GI50 (NCI-H226): 2.97 µM; growth at 0.1 µM (A549): 103%; CC50 (SNB-19 [6]): > 100 µM; growth at 0.1 µM (BT-549): 88%; growth at 10 µM (RXF 393): -2%; growth at 10 µM (M14): 9%; growth at 0.01 µM (CCRF-CEM): 106%
